Each block holds one compound with its values, some of them ahead of it. The source made the active and inactive calls. No cut-off for these calls is given here.
Key:
[1] = target: T1, Mineralocorticoid receptor (Rattus norvegicus) (UniProt P22199); assay: Relative binding affinity to the rat mineralocorticoid receptor determined in rat renal cytosol using [3]Ald as ligand
T1 sequence (whole entry): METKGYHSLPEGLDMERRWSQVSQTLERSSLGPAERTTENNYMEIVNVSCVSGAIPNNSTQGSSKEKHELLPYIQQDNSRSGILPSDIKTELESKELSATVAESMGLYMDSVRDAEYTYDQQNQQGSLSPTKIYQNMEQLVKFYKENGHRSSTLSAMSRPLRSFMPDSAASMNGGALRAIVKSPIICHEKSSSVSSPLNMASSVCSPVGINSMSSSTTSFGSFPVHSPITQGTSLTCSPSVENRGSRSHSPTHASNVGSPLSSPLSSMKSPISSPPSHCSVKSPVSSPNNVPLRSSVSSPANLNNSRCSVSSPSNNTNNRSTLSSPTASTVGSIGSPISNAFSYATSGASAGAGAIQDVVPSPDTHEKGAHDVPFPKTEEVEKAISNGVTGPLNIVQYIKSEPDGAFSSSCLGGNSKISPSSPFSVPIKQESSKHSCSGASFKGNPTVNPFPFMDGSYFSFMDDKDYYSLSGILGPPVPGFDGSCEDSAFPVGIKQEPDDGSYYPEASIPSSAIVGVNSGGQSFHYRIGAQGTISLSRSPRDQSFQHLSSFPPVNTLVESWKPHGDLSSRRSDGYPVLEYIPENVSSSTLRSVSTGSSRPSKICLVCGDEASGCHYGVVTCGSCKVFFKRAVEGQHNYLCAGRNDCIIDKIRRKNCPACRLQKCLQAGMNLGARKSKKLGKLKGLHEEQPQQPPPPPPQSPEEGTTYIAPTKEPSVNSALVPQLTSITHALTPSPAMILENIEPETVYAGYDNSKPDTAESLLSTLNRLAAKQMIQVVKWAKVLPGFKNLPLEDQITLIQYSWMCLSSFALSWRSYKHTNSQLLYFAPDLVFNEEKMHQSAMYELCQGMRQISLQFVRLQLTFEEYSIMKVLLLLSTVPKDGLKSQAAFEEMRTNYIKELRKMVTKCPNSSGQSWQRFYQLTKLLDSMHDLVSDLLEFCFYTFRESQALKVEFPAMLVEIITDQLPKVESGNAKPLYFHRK
How it was run: (§1)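 Renal cytosol came from male Sprague-Dawley rats (4-8 weeks) adrenalectomized bilaterally 1 or 2 days earlier. It was incubated with various competitor concentrations and about 1 nM [3H]Ald for 42-48 h at 0 °C or 100-120 min at 25 °C. Bound and free steroid were separated by DCC.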

[2] = target: T1, Mineralocorticoid receptor (Rattus norvegicus); assay: Antagonist activity against Mineralocorticoid receptor was determined after subcutaneous administration in Male Sprague Dawley rats; type: functional, organism-based
How it was run: (§2)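 Male rats were bilaterally adrenalectomized (bioassay modified from Kagawa). Ald (1 µg/kg) was given sc, immediately followed by test compound in sesame oil sc or orally. Urine was collected from 2 to 6 h after steroid. Potency came from the urinary Na/K ratio of sample versus control, with 95% confidence limits.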

[3] = target: T1, Mineralocorticoid receptor (Rattus norvegicus); assay: Agonist activity against Mineralocorticoid receptor was determined after subcutaneous administration in Male Sprague Dawley rats; (+) =positive; type: functional, organism-based; details: filed as agonist
[4] = target: T1, Mineralocorticoid receptor (Rattus norvegicus); assay: Relative binding affinity against mineralocorticoid receptor determined in rat renal cytosol using [3]Ald as ligand; how it was run: as §1
Rattus norvegicus = species on record: Rattus norvegicus; assay: Displacement of [3H]promegestone from progestin receptor of rat uterine cytosol at 0 degree Centigrade
How it was run: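 Uteri from estradiol-primed rats supplied the cytosol. It was incubated with various competitor concentrations and about 1 nM [3H]promegestone for 16-20 h at 0 °C. Bound and free steroid were separated by DCC. RBA (progesterone = 100%) = 100 × ratio of the 50%-inhibition concentrations of standard and competitor.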

[5] = target: T1, Mineralocorticoid receptor (Rattus norvegicus); assay: Relative potency compared to Aldosterone; Range is 177-1340; type: functional
[6] = target: T1, Mineralocorticoid receptor (Rattus norvegicus); assay: Relative potency compared to Aldosterone;Range 14-224; type: functional
[7] = target: T1, Mineralocorticoid receptor (Rattus norvegicus); assay: Antagonist activity against Mineralocorticoid receptor after subcutaneous administration in Male Sprague Dawley rats; (+) =positive; type: functional, organism-based; details: filed as antagonist; how it was run: as §2
[8] = target: T1, Mineralocorticoid receptor (Rattus norvegicus); assay: Antagonist activity against Mineralocorticoid receptor after oral administration in Male Sprague Dawley rats; (+) =positive; type: functional, organism-based; details: filed as antagonist; how it was run: as §2
[9] = target: T1, Mineralocorticoid receptor (Rattus norvegicus); assay: Antagonist activity against Mineralocorticoid receptor after po administration in Male Sprague Dawley rats; (-) = negative; type: functional, organism-based; how it was run: as §2
[10] = target: T2, Androgen receptor (Rattus norvegicus) (UniProt P15207); assay: Relative anti-androgenic activity as suppressive effect on weight increase of ventral prostate in castrated immature rats given testosterone propionate (95% confidence limit); type: functional; details: Prostate gland
T2 sequence (whole entry): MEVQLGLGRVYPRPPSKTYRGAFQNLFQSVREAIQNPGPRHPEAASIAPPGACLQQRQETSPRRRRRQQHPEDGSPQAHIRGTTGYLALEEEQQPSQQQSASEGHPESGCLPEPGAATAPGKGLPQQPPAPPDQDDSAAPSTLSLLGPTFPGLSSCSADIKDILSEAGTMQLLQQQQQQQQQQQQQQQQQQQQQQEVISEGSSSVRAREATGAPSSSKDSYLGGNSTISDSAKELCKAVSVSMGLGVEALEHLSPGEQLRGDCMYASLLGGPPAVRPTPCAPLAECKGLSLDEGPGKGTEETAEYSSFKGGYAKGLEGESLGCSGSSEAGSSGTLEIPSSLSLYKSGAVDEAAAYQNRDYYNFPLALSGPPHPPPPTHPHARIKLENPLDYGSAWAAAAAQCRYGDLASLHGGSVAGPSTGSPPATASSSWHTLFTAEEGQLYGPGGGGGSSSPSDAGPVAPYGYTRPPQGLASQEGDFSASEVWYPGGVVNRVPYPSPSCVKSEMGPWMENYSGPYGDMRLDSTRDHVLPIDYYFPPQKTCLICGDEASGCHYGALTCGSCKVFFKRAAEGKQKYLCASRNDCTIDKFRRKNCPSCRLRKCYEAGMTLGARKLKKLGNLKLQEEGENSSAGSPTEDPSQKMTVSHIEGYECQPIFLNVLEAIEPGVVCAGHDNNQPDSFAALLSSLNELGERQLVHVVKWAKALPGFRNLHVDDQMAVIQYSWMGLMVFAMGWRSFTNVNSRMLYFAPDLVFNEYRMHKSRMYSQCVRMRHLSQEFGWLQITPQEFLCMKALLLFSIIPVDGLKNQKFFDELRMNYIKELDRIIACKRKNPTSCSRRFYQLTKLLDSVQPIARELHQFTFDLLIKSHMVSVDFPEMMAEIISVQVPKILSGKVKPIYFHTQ
How it was run: (§3)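 Male Sprague-Dawley rats (3 weeks old) were castrated 3 days earlier. […] Suppression of accessory sex organ weight gain gave relative antiandrogenic activity.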

[11] = target: T1, Mineralocorticoid receptor (Rattus norvegicus); assay: (§4) Relative anti-mineralocorticoid potency compared to Spironolactone after oral administration; type: functional, organism-based; how it was run: as §2
[12] = target: T1, Mineralocorticoid receptor (Rattus norvegicus); assay: as §4; type: functional, organism-based; how it was run: as §2; remark: listed apart in the source
[13] = target: T2, Androgen receptor (Rattus norvegicus); assay: Relative anti-androgenic activity as suppressive effect on weight increase of seminal vesicle in castrated immature rats given testosterone propionate (95% confidence limit); type: functional; how it was run: as §3
[14] = target: T1, Mineralocorticoid receptor (Rattus norvegicus); assay: Antagonist activity against Mineralocorticoid receptor after oral administration in Male Sprague Dawley rats; (-) = negative; type: functional, organism-based; how it was run: as §2
[15] = target: T1, Mineralocorticoid receptor (Rattus norvegicus); assay: Antagonist activity against Mineralocorticoid receptor after po administration in Male Sprague Dawley rats; (+) =positive; type: functional, organism-based; details: filed as antagonist; how it was run: as §2
[16] = target: T1, Mineralocorticoid receptor (Rattus norvegicus); assay: Relative potency compared to Aldosterone;Range 4.3-23; type: functional
[17] = target: T3, Progesterone receptor (Rattus norvegicus) (UniProt Q63449); assay: Relative binding affinity against progesterone receptor determined in rat […] cytosol using [3H]DHT as ligand
T3 sequence (whole entry): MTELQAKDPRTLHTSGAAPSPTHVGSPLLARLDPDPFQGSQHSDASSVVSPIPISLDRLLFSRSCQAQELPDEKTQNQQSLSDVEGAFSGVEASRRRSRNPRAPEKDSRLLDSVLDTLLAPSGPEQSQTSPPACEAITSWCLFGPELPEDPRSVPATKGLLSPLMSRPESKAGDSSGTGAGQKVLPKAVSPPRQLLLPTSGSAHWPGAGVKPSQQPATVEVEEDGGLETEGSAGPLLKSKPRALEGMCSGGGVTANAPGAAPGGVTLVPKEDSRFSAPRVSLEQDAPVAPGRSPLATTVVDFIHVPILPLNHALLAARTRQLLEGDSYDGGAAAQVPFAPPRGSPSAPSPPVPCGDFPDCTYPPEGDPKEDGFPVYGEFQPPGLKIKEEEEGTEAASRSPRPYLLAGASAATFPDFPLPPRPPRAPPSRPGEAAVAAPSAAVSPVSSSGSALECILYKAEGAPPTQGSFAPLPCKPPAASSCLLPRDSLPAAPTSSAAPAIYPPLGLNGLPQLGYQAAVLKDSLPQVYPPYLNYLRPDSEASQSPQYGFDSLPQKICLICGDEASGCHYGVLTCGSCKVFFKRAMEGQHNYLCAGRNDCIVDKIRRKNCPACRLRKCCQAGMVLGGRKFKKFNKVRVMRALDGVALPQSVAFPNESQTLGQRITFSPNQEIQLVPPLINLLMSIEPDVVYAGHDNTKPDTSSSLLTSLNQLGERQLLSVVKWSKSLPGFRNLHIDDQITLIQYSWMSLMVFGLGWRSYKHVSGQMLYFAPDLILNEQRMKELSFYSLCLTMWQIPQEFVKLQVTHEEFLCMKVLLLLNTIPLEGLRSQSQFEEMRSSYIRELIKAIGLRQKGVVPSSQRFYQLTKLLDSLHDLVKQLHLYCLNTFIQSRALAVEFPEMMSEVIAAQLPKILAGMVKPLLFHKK

[18] = target: T1, Mineralocorticoid receptor (Rattus norvegicus); assay: Relative binding affinity against Mineralocorticoid Receptor in Male Sprague-Dawley rats
How it was run: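 Renal cytosol from male Sprague-Dawley rats (4-8 weeks) adrenalectomized bilaterally 1 or 2 days earlier. Incubated with various competitor concentrations and about 1 nM [3H]aldosterone, for 42-48 h at 0 °C or 100-120 min at 25 °C. Charcoal (DCC) separation of bound and free.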

[19] = target: T1, Mineralocorticoid receptor (Rattus norvegicus); assay: In vivo relative Mineralocorticoid activity in Male Sprague-Dawley rats; type: functional, organism-based
[20] = target: T1, Mineralocorticoid receptor (Rattus norvegicus); assay: Relative potency against mineralocorticoid receptor; type: functional; how it was run: as §2
[21] = target: T1, Mineralocorticoid receptor (Rattus norvegicus); assay: Relative potency compared to Aldosterone;Range is 1.2-1.6; type: functional

Structure (SMILES): CC(=O)S[C@@H]1CC2=CC(=O)C=CC2(C)C2C=CC3(C)C(C4CC4[C@@]34CCC(=O)O4)C21 (stereo not given in full)
RBA [1]: 350%
Activity [2]: inactive
Activity [14]: inactive
Activity [15]: Antagonist
RBA [4]: 91%
Relative potency [16]: 4.3
RBA [17]: 23%

Structure (SMILES): C[C@]12C[C@H](O)[C@H]3[C@@H](CCC4=CC(=O)CC[C@@]43C)[C@@H]1CC[C@@H]2C(=O)CO
RBA [18]: 14%
Relative activity [19]: 0.14

Structure (SMILES): C[C@]12CCC(=O)C=C1CC[C@@H]1[C@@H]2[C@@H](O)C[C@]2(C=O)[C@@H](C(=O)CO)CC[C@@H]12
Relative potency [20]: 1
Relative activity [19]: 30

Next, values leading:

RBA [1]: 440%
Activity [2]: inactive
Activity [3]: Agonist
RBA [4]: 570%
RBA (Rattus norvegicus): 53%
Relative potency [5]: 177
Structure (SMILES): CC12CCC(=O)C=C1CCC1C2C=CC2(C)C1CC[C@@]21CCC(=O)O1 (stereo not given in full)

RBA [1]: 30%
Activity [2]: inactive
Activity [3]: Agonist
RBA [4]: 580%
RBA (Rattus norvegicus): 56%
Relative potency [6]: 14
Structure (SMILES): CC12CCC(=O)C=C1C1CC1C1C2C=CC2(C)C1CC[C@@]21CCC(=O)O1 (stereo not given in full)

RBA [1]: 20%
Activity [7]: Antagonist
Activity [8]: Antagonist
Activity [9]: inactive
RBA [4]: 22%
RBA (Rattus norvegicus): 1.6%
Activity [10]: 0.42
Relative potency [11]: 0.93
Relative potency [12]: 2.08
Activity [13]: 0.14
Structure (SMILES): CC12C=CC(=O)C=C1C=CC1C2C=CC2(C)C1CC[C@@]21CCC(=O)O1 (stereo not given in full)

RBA [1]: 480%
Activity [2]: inactive
Activity [14]: inactive
Activity [15]: Antagonist
RBA [4]: 250%
Relative potency [21]: 1.2
RBA [17]: 150%
Structure (SMILES): CC12C=CC(=O)C=C1C1CC1C1C2C=CC2(C)C1C1CC1[C@@]21CCC(=O)O1 (stereo not given in full)

— ChEMBL document CHEMBL1123888, “Aldosterone antagonists. 2. Synthesis and biological activities of 11,12-dehydropregnane derivatives” (J Med Chem, 1987)
